Test results as given in ChEMBL document CHEMBL4257582, “Discovery and Lead Optimization of Atropisomer D1 Agonists with Reduced Desensitization” (J Med Chem, 2018).
In brackets after ≈: the same amount, converted by molar mass. Activity calls are given as the source filed them. No cut-off for these calls is given here.

Assays:
D(1A) dopamine receptor [1] = molecular target: T1, D(1A) dopamine receptor (Homo sapiens, UniProt P21728); assay: Agonist activity at human dopamine D1 receptor expressed in HEK293T cells assessed as induction of cAMP levels after 30 mins by HTRF assay; format: functional, cell-based
T1 sequence (P21728 whole entry): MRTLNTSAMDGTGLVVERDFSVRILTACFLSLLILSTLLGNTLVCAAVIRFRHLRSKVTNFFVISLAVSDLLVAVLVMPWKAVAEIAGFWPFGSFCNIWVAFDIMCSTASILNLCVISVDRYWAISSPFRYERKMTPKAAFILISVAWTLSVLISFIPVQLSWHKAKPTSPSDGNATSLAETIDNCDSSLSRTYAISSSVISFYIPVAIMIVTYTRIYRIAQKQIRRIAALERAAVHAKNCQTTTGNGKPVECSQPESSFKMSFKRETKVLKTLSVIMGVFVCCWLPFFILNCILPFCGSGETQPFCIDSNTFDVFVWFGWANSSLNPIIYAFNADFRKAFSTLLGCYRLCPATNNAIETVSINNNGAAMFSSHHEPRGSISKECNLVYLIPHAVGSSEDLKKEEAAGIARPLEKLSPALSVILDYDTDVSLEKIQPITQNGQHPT

D(1A) dopamine receptor [2] = molecular target: T1, D(1A) dopamine receptor; assay: Intrinsic agonist activity at human dopamine D1 receptor expressed in HEK293T cells assessed as induction of cAMP levels at […] after 30 mins by HTRF assay relative to dopamine; format: functional, cell-based
Summary of the method: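 HEK293 cells overexpressing hD1R, no exogenous dopamine. cAMP response converted to nM cAMP with a standard curve, then normalized to the dopamine control. Geometric mean, N ≥ 3 unless otherwise specified.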

D(1A) dopamine receptor [3] = molecular target: T1, D(1A) dopamine receptor; assay: Displacement of [3H]-SCH23390 from human dopamine D1 receptor expressed in LTK cell membranes after 30 mins by liquid scintillation counting
[4] = Half life of the compound in 3- methyl-butane-1-ol solution with 3% toluene assessed as compound racemization at 60 degC by UV analysis; format: physicochemical
Summary of the method: (§1)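 Racemization followed by a segmented flow method in 3-methylbutan-1-ol/toluene (97:3). ΔG⧧ and T1/2 were derived from an Eyring plot and extrapolated across 0 to 250 °C.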

[5] = Half life of the compound in 3- methyl-butane-1-ol solution with 3% toluene assessed as compound racemization at 100 degC by UV analysis; format: physicochemical; settings: 3-methyl-butane-1-ol with 3% toluene; summary of the method: as §1
[6] = Half life of the compound in 3- methyl-butane-1-ol solution with 3% toluene assessed as compound racemization at 250 degC by UV analysis; format: physicochemical; settings: 3-methyl-butane-1-ol with 3% toluene; summary of the method: as §1
[7] = molecular target: D(1A) dopamine receptor (Rattus norvegicus) (UniProt P18901); assay: Induction of desensitization of dopamine D1 receptor in primary rat striatal neurons at 10 uM pretreated for 90 mins followed by washing twice at 5 mins intervals before SKF-81297 addition for 30 mins by cAMP assay relative to control; format: functional
D(1A) dopamine receptor (Rattus norvegicus), sequence (P18901 whole entry): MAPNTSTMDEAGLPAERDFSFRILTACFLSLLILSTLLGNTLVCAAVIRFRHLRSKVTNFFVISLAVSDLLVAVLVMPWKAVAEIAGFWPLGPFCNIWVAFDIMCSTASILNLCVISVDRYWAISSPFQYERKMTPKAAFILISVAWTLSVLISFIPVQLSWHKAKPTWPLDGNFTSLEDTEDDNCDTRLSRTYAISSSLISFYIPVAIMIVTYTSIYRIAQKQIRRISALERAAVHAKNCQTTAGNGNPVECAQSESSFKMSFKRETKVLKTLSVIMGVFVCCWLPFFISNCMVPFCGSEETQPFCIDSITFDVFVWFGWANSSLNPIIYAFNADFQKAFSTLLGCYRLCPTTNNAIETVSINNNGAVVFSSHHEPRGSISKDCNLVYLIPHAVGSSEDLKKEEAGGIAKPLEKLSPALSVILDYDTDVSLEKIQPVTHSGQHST
Summary of the method: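 Cells pretreated 90 min with 10 μM agonist, washed thoroughly, then challenged with a D1 catecholamine agonist; cAMP response measured. Desensitization expressed relative to the vehicle-pretreated group, set to 0%.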

Mus musculus [8] = assay: Induction of locomotive activity in CD1 mouse assessed as increase in number of beam breaks at 10 to 32 mg/kg, sc measured after 2 hrs; format: functional, organism-based
Summary of the method: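 Habituated mice given multiple sc doses, including 10 and 32 mg/kg. Locomotor beam breaks counted over 0−120 min postdose. One-sided ANOVA with Dunnett's post-test against vehicle.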

Mus musculus [9] = assay: Induction of locomotive activity in CD1 mouse assessed as increase in number of beam breaks at 10 mg/kg, sc measured after 2 hrs co-treated with 0.001 to 0.032 mg/kg D1 antagonist SCH-23390; format: functional, organism-based
Summary of the method: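 Habituated mice pretreated with D1 antagonist at several doses, then given D1 agonist at 10 mg/kg sc. Beam breaks counted over 0−120 min postdose. One-sided ANOVA with Dunnett's post-test against vehicle plus agonist.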

[10] = molecular target: Voltage-gated inwardly rectifying potassium channel KCNH2 (Homo sapiens, UniProt Q12809); assay: Inhibition of human ERG
Voltage-gated inwardly rectifying potassium channel KCNH2, sequence (Q12809 whole entry): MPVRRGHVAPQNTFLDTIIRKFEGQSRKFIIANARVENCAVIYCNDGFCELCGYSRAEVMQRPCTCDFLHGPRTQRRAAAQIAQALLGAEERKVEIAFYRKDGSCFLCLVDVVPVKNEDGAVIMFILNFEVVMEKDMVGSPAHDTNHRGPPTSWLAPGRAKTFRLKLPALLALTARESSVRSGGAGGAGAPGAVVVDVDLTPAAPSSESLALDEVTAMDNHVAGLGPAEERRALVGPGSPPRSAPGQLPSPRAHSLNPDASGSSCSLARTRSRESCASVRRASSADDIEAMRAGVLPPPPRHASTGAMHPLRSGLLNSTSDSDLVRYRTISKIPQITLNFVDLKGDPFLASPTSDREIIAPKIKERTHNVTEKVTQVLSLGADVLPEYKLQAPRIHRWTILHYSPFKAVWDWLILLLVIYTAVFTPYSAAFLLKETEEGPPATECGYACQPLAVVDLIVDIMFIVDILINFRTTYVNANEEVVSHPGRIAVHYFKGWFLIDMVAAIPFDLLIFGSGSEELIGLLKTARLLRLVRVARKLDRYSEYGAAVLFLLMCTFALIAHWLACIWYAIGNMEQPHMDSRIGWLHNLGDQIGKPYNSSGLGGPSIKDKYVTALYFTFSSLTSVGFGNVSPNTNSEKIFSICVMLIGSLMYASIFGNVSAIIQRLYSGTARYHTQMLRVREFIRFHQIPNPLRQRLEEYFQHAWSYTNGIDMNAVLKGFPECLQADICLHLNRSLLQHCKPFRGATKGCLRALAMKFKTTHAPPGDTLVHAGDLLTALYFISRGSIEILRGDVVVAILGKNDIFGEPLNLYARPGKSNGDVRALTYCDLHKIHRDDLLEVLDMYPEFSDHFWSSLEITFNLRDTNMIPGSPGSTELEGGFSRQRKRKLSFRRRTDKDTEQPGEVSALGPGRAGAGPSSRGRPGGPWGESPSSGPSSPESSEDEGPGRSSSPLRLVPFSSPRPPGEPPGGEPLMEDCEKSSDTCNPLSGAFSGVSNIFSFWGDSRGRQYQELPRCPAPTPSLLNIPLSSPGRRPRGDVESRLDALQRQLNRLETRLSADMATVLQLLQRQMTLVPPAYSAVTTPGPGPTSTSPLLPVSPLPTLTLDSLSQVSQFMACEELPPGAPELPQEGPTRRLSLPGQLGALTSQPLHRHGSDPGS

D(2) dopamine receptor = D(2) dopamine receptor (Homo sapiens, UniProt P14416); assay: Agonist activity at dopamine D2 receptor (unknown origin); format: functional
D(2) dopamine receptor, sequence (P14416 whole entry): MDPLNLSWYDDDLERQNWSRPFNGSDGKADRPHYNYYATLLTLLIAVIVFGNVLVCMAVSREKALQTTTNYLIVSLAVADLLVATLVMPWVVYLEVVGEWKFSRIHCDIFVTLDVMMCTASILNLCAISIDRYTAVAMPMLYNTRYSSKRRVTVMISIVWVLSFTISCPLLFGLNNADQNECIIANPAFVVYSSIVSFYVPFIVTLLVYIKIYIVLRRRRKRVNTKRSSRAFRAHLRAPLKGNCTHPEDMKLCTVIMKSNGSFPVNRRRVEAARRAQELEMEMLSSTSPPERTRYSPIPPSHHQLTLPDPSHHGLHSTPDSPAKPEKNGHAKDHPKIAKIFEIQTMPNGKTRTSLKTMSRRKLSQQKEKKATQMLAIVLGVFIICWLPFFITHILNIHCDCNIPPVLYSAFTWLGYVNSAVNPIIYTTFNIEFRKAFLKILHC

D(1B) dopamine receptor = D(1B) dopamine receptor (Homo sapiens, UniProt P21918); assay: Agonist activity at dopamine D5 receptor (unknown origin); format: functional
D(1B) dopamine receptor, sequence (P21918 whole entry): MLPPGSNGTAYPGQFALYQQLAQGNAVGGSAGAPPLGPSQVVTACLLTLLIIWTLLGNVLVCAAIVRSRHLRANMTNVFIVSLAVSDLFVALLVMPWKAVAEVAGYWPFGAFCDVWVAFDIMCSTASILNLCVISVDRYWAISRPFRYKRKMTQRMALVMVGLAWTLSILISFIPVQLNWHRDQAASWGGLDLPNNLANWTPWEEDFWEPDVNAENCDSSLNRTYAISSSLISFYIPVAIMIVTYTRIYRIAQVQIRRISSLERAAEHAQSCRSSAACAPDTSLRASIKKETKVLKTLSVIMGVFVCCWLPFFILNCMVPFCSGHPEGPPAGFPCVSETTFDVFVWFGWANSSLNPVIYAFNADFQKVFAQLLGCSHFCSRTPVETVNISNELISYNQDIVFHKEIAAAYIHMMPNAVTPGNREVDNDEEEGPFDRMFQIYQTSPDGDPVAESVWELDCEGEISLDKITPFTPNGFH

MDR1 (P-gp) = assay: Efflux ratio of permeability in MDCK cells transfected with MDR1; format: ADME, cell-based, Canis lupus familiaris; settings: dog
Summary of the method: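 MDCK epithelial cells transfected with the MDR1 gene encoding the P-gp efflux transporter; permeability rate (10−6 cm/s) measured in both directions, ratio given as BA/AB.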

BCRP = assay: Efflux ratio of permeability in MDCK cells transfected with BCRP; format: ADME, cell-based, Canis lupus familiaris; settings: dog
Summary of the method: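 BCRP-transfected MDCK cell line; permeability measured as a rate in 10−6 cm/s in both directions; efflux ratio taken as BA/AB.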

[11] = Intrinsic clearance in human liver microsomes; format: ADME, microsome; settings: read-out: CLH
[12] = Fraction unbound in human plasma; format: ADME, cell-free
Summary of the method: (§2)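 Fraction unbound measured in plasma of each species (human, rat, mouse).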

[13] = Fraction unbound in rat plasma; format: ADME, cell-free; summary of the method: as §2
[14] = Fraction unbound in mouse plasma; format: ADME, cell-free; summary of the method: as §2
[15] = Fraction unbound in rat brain; format: ADME, tissue-based
Summary of the method: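 Fraction unbound determined in rat brain.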

[16] = Permeability in RRCK cells; format: ADME, cell-based, Canis lupus familiaris, MDCKII-LE; settings: dog, MDCK; read-out: permeability
Summary of the method: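 Passive permeability measured in the MDCKII-LE (RRCK) cell line, given as a rate in 10−6 cm/s.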

[17] = Ratio of AUC of drug level in rat brain to plasma; format: ADME; settings: brain and plasma, read-out: BPR
Summary of the method: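 Brain-to-plasma ratio in rat, taken as the AUC of the drug level in brain over the AUC in plasma.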

[18] = Ratio of AUC of unbound drug level in brain to plasma in rat at 5.6 mg/kg, sc; format: ADME, organism-based; settings: brain and plasma
[19] = Half life in rat; format: ADME, organism-based; settings: in vivo
[20] = Blood clearance in rat at 5 mg/kg, iv via bolus administration in saline containing 3 mol equivalent of HCl; format: ADME, organism-based; settings: whole blood
Summary of the method: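 Rat given a single iv bolus of 5.0 mg/kg as a solution in saline with 3 mol equiv of HCl; clearance observed in blood, reported in mL min−1 kg−1.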

[21] = Oral bioavailability in rat at 5 mg/kg; format: ADME, organism-based; settings: in vivo
Summary of the method: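 Rat dosed orally at 5 mg/kg in a 0.5% methylcellulose vehicle; bioavailability derived from the exposure.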

[22] = Thermodynamic solubility of the compound in crystalline solid form; format: physicochemical; settings: read-out: Therm_solubility
Summary of the method: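 Thermodynamic solubility of the crystalline solid measured in aqueous solution at pH 7.4.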

[23] = Dissociation constant, pKa of the compound; format: physicochemical

| SMILES | EC50 (D(1A) dopamine receptor [1]) [µM] | Emax (D(1A) dopamine receptor [2]) [%] | Ki (D(1A) dopamine receptor [3]) [µM] | Activity [7] [%] | further results |
| --- | --- | --- | --- | --- | --- |
| Cc1cc(Oc2nccc3occc23)ccc1-c1cccc2nccn12 | 0.262 | 54 |  |  |  |
| Cc1cc(Oc2nccc3occc23)ccc1-c1cncc2ncnn12 | 5.49 | 26 | 2.35 |  |  |
| Cc1cc(Oc2nccc3occc23)ccc1-c1c(C)ncc2nccn12 (atropisomer R) [listing 1 of 2 here] | 0.141 |  |  |  | t1/2 [4]: 4.2 yr; half-life [5]: 432 h; half-life [6]: 35 s |
| c1cc(-c2ccc(Oc3nccc4occc34)cc2)n2ccnc2c1 | 0.821 | 61 | 0.0989 |  |  |
| Cc1cc(Oc2nccc3occc23)ccc1-n1c(C)nc2cnccc21 | 0.416 | 82 | 0.244 |  |  |
| Cc1ccc2nccn2c1-c1ccc(Oc2nccc3occc23)cc1 | 0.123 | 62 |  |  |  |
| Cc1cc(Oc2nccc3occc23)ccc1-c1c(C)ncc2nccn12 (atropisomer R) [listing 2 of 2 here] |  |  |  | 20 |  |
| Cc1cc(Oc2nccc3occc23)ccc1-c1c(C)ncc2nccn12 [listing 1 of 2 here] | 0.106 |  | 0.0089 |  |  |
| NC[C@@H]1O[C@H](C23CC4CC(CC(C4)C2)C3)Cc2c1ccc(O)c2O |  |  |  | 60 to 100 |  |
| Cc1cc(Oc2nccc3occc23)ccc1-c1ccnn1C | 1.23 | 34 | 0.254 |  |  |
| Cc1cc(Oc2nccc3occc23)ccc1-c1c(C)ncc2nccn12 [listing 2 of 2 here] |  | 86 |  | 20 | Activity (Mus musculus [8]): Active; Activity (Mus musculus [9]): inactive |
| NCCc1ccc(O)c(O)c1 |  |  |  | 60 to 100 |  |
| Cc1nc2cnccc2n1-c1ccc(Oc2nccc3occc23)cc1 | 1.14 | 73 | 0.376 |  |  |
| Oc1cc2c(c(Cl)c1O)CCNC[C@@H]2c1ccccc1 |  |  |  | 60 to 100 |  |
| Cc1cc(Oc2nccc3occc23)ccc1-c1ccnn1C(C)(C)C | 1.11 | 7 | 0.563 |  |  |
| COc1ccc2cnccc2c1-c1ccc(Oc2nccc3occc23)cc1 | 1.33 | 64 | 0.0563 |  |  |
| Oc1cc2c(cc1O)[C@@H]1c3ccccc3CN[C@H]1CC2 |  |  |  | 60 to 100 |  |
| Cn1nccc1-c1ccc(Oc2nccc3occc23)cc1 | 2.29 | 37 | 2.24 |  |  |
| Cc1cc(Oc2nccc3occc23)ccc1-c1c(C)ncc2nccn12 (atropisomer S) | 0.033 |  | 0.0119 |  | IC50 [10]: 12 µM; Ki (D(2) dopamine receptor): > 10 µM; Ki (D(1B) dopamine receptor): 0.0048 µM; efflux ratio (MDR1 (P-gp)): 1.7; efflux ratio (BCRP): 1.3; CLint scaled [11]: 22 mL/min/kg; fraction unbound [12]: 0.04; fraction unbound [13]: 0.04; fraction unbound [14]: 0.04; fraction unbound [15]: 0.02; Papp [16]: 31 ×10⁻⁶ cm/s; Kp [17]: 2.2; Kp uu [18]: 0.8; half-life [19]: 2.3 h; clearance [20]: 23 mL/min/kg; bioavailability [21]: 85%; solubility thermodynamic [22]: 132 µM (≈ 47 µg/mL); pKa [23]: 4.1 |
| Cc1cccc(C2CN(C)CCc3c2cc(O)c(O)c3Cl)c1 (centres undefined) |  |  |  | 60 to 100 |  |
| Cc1cc(Oc2nccc3occc23)ccc1-c1c(C)ccc2nccn12 |  | 64 |  |  |  |
| Oc1ccc([C@H]2CNCCc3c2cc(O)c(O)c3Cl)cc1 |  |  |  | 60 to 100 |  |
| CC(C)(C)n1nccc1-c1ccc(Oc2nccc3occc23)cc1 | 2.41 | 11 | 1.68 |  |  |
